Source: ChEMBL document CHEMBL5038575, “Novel Functionalized Cannabinoid Receptor Probes: Development of Exceptionally Potent Agonists” (J Med Chem, 2021)
The source made the active and inactive calls. The rule behind the calls is not given here.

What was measured:
[1] = target: Cannabinoid receptor 1 (Rattus norvegicus, UniProt P20272); experiment: Displacement of [3H]CP55940 from rat brain membrane CB1 receptor assessed as inhibition constant incubated for 1 hr by TopCount scintillation counting method; type: cell membranes
Chain of Cannabinoid receptor 1 (Rattus norvegicus, UniProt P20272) (P20272 whole entry): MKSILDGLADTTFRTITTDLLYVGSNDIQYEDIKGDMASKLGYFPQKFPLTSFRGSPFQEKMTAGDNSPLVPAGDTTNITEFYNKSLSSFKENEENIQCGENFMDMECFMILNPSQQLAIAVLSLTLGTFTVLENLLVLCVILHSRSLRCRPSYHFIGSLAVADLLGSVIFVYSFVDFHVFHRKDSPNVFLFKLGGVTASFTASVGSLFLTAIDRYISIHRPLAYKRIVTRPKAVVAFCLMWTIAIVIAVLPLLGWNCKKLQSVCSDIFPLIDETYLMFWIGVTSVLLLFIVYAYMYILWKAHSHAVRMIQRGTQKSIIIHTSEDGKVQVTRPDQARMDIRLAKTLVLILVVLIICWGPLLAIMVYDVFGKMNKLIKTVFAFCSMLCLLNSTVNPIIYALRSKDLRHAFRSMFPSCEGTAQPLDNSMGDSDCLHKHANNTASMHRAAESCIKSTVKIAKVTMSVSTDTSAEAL
In short: (§1)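 Competition binding against [³H]CP-55,940. CB1 from rat brain membranes; CB2 from membranes of HEK293 cells expressing mouse or human CB2. IC50 obtained by nonlinear regression and converted to Ki. Three independent experiments in triplicate; mean with SEM.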

[2] = target: T1, Cannabinoid receptor 2 (Homo sapiens, UniProt P34972); experiment: Agonist activity at 3xHA tagged human CB2 receptor expressed in CHO-K1 cells assessed as reduction in forskolin-stimulated cAMP accumulation by measuring maximal efficacy incubated for 30 mins by cAMP assay relative to CP-55940; type: functional, cell-based; details: filed as agonist
T1 sequence (P34972 whole entry): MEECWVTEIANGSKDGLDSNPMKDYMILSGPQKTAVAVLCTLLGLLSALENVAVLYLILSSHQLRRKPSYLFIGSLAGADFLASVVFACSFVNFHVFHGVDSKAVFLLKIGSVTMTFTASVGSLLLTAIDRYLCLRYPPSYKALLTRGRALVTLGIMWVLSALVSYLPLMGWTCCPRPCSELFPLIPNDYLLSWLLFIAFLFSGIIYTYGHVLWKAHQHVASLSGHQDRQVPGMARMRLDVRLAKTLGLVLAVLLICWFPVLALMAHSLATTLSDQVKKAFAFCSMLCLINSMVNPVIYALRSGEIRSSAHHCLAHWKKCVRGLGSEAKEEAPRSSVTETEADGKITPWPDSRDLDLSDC
In short: (§2)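 CHO-K1 cells stably expressing 3xHA-tagged CB1 or CB2, plated at 4000 cells/well in Opti-MEM with 1% FBS for 3 h at 37 °C. Cells cotreated with 25 μM RO-20-1724, 20 μM forskolin and agonist for 30 min at 37 °C, then lysed. cAMP read by HTRF (665/620 nm) after 1 h at room temperature in the dark. Data normalized to vehicle and 100 nM CP-55,940; three-parameter nonlinear regression; ≥4 experiments in duplicate.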

[3] = target: Cannabinoid receptor 2 (Mus musculus, UniProt P47936); experiment: Displacement of [3H]CP55940 from mouse CB2 expressed in HEK293 cell membrane assessed as inhibition constant incubated for 1 hr by TopCount scintillation counting method; type: cell membranes; in short: as §1
Chain of Cannabinoid receptor 2 (Mus musculus, UniProt P47936) (P47936 whole entry): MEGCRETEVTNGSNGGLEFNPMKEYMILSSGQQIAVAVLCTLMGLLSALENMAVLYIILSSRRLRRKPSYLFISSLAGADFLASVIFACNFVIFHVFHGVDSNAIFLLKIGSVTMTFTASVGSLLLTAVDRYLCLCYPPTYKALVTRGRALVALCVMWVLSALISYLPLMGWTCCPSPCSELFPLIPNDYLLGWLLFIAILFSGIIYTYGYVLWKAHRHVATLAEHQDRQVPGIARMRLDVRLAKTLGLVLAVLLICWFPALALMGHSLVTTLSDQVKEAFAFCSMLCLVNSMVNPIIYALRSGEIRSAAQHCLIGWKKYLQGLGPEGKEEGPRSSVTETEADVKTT

[4] = target: T1, Cannabinoid receptor 2; experiment: Displacement of [3H]CP55940 from human CB2 expressed in HEK293 cell membrane assessed as inhibition constant incubated for 1 hr by TopCount scintillation counting method; type: cell membranes; in short: as §1
[5] = target: T1, Cannabinoid receptor 2; experiment: Displacement of [3H]CP55940 from CB2 (unknown origin) assessed as reduction in maximum binding capacity at 4 nM incubated for 1 hr by TopCount scintillation counting method relative to control
In short: (§3)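 Wash-resistant binding. […] Saturation binding used 25 μg protein, [³H]CP-55,940 at 0.5–23.8 nM and 4 μM unlabeled CP-55,940 for nonspecific binding, 1 h at 30 °C. Samples were filtered and counted by scintillation. Bmax came from one-site fits; % reduction was taken versus untreated control.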

[6] = target: T2, Cannabinoid receptor 1 (Homo sapiens, UniProt P21554); experiment: Agonist activity at 3xHA tagged human CB1 receptor expressed in CHO-K1 cells assessed as reduction in forskolin-stimulated cAMP accumulation incubated for 30 mins by cAMP assay; type: functional, cell-based
T2 sequence (P21554 whole entry): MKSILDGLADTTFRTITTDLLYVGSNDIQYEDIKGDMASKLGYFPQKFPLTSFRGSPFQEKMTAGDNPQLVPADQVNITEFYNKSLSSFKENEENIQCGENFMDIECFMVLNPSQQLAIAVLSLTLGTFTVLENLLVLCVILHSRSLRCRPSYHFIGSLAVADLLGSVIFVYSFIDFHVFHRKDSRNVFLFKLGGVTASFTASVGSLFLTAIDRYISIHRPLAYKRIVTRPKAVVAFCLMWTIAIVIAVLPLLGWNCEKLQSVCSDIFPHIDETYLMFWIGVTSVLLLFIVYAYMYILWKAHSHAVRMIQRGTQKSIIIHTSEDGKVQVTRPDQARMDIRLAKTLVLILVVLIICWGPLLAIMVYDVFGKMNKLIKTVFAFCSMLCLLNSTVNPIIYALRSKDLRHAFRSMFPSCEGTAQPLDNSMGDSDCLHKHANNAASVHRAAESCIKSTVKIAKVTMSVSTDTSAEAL

[7] = target: T1, Cannabinoid receptor 2; experiment: Agonist activity at 3xHA tagged human CB2 receptor expressed in CHO-K1 cells assessed as reduction in forskolin-stimulated cAMP accumulation incubated for 30 mins by cAMP assay; type: functional, cell-based
[8] = target: Cannabinoid receptor 1 (Rattus norvegicus) (UniProt P20272); experiment: Displacement of [3H]CP55940 from rat brain membrane CB1 assessed as reduction in maximum binding capacity at 4 nM incubated for 1 hr by TopCount scintillation counting method relative to control; type: cell membranes; in short: as §3
Chain of Cannabinoid receptor 1 (Rattus norvegicus) (P20272 whole entry): as the sequence (P20272 whole entry) above

[9] = target: T2, Cannabinoid receptor 1; experiment: Agonist activity at 3xHA tagged human CB1 receptor expressed in CHO-K1 cells assessed as reduction in forskolin-stimulated cAMP accumulation by measuring maximal efficacy incubated for 30 mins by cAMP assay relative to CP-55940; type: functional, cell-based; details: filed as agonist; in short: as §2
[10] = system: Mus musculus; experiment: Antinociceptive activity in CD-1 mouse model of thermal-induced nociception assessed as maximum efficacy causing increase in tail withdrawal latency administered intraperitonially for 6 hrs by tail flick test; type: functional, organism-based; details: dose 0.03-1 mg/kg
In short: (§4)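 Male CD-1 mice, 25–30 g, n = 6/dose, each used once. Drug was dissolved in 2% DMSO, 4% Tween 80 and 4% propylene glycol, then diluted with saline, and given ip at 10 mL/kg. Tail immersed in a 52 °C water bath; latency recorded at baseline and at 20, 60, 180 and 360 min after injection. Results expressed as % maximum possible effect; ED50 given with 95% CI.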

[11] = system: Mus musculus; experiment: Antinociceptive activity in CD-1 mouse model of thermal-induced nociception assessed as maximum efficacy causing increase in tail withdrawal latency at 0.03 to 1 mg/kg, ip measured 20 mins post-injection by tail flick test; type: functional, organism-based; details: dose 0.03-1 mg/kg; in short: as §4
[12] = target: Cannabinoid receptor 1 (Rattus norvegicus) (UniProt P20272); experiment: Displacement of [3H]CP55940 from rat brain membrane CB1 assessed as reduction in maximum binding capacity at 4 nM incubated for 1 hr followed by compound washout and measured after 60 to 180 mins by TopCount scintillation counting method; type: cell membranes; details: filed as agonist
[13] = system: Mus musculus; experiment: Induction of hypothermia in C57BL/6 mouse assessed as reduction in body temperature at 0.1 mg/kg, ip measured after 24 hrs; type: toxicity, organism-based; details: in vivo
[14] = Toxicity in C57BL/6 mouse assessed as reduction in locomotion at 0.1 to 1 mg/kg, ip measured after 20 mins; type: organism-based; details: in vivo, dose 0.1-1 mg/kg
In short: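 C57BL/6 mice, n = 6–7/treatment, given ip drug in 2% DMSO/1% Tween 80/saline at 0.1–1.0 mg/kg. Habituated to the apparatus in the morning. Placed in an infrared beam activity monitor 20 min after injection; ambulatory and horizontal counts recorded over 10 min.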

[15] = Toxicity in […] mouse assessed as reduction in gastrointestinal motility by measuring colonic expulsion at 0.1 mg/kg, ip measured after 20 to 220 mins; type: organism-based; details: in vivo, time 20-220 min
In short: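 Mice, n = 6–7/treatment, given vehicle (DMSO/Tween 80/saline 2:1:17) or 0.1 mg/kg ip. At 20, 120 and 220 min, under light isoflurane, a 2.5 mm glass bead was inserted 2 cm into the rectum. Time to bead expulsion was recorded.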

[16] = system: Mus musculus; experiment: Antinociceptive activity in CD-1 mouse model of thermal-induced nociception assessed as maximum efficacy causing increase in tail withdrawal latency at 0.03 mg/kg, ip measured 60 mins post-injection by tail flick test; type: functional, organism-based; in short: as §4
[17] = system: Mus musculus; experiment: Antinociceptive activity in CD-1 mouse model of thermal-induced nociception assessed as increase in tail withdrawal latency administered intraperitonially for 6 hrs by tail flick test; type: functional; details: CD-1, ip; in short: as §4

Structure (SMILES) | Ki [1] [pM] | Emax [2] [%] | Ki [3] [pM] | Ki [4] [pM] | Bmax [5] [%] | EC50 [6] [pM] | EC50 [7] [pM] | Emax [9] [%] | Bmax ([5]; filed as agonist) [%] | Bmax ([8]; filed as agonist) [%] | further results
CC1(C)Oc2cc(C3(CCCCCCN=C=S)CCCC3)cc(O)c2[C@@H]2C[C@H](CO)CC[C@H]21 | 1100 | 57 | 900 | 1300 | 34 | 520 | 2700 | 104 |  |  | Bmax [8]: 39%
CC1(C)Oc2cc(C3(CCCCCCCN=C=S)CCCC3)cc(O)c2[C@@H]2C[C@H](CN=C=S)CC[C@H]21 | 37600 |  | 14600 | 4200 | 15 |  |  |  |  |  | Bmax [8]: 37%
CC1(C)Oc2cc(C3(CCCCCCCC#N)CCCC3)cc(O)c2[C@@H]2C[C@H](CN=[N+]=[N-])CC[C@H]21 | 300 |  | 1400 | 300 |  |  |  |  |  |  | Activity [5]: inactive; Activity [8]: inactive
CC(C)(CCCCCCN=C=S)c1cc(O)c2c(c1)OC(C)(C)[C@@H]1CC[C@@H](CO)C[C@@H]21 | 390 | 107 | 800 | 3150 |  | 5800 | 5500 | 96 | 75 | 65 | 
CC(C)(CCCCCCN=[N+]=[N-])c1cc(O)c2c(c1)OC(C)(C)[C@@H]1CC[C@@H](CO)C[C@@H]21 | 410 | 72 | 800 | 1400 |  | 98 | 770 | 99 | 63 | 75 | 
CC1(C)Oc2cc(C3(CCCCCCCN=[N+]=[N-])CCCC3)cc(O)c2[C@@H]2C[C@H](CN=[N+]=[N-])CC[C@H]21 | 700 |  | 1200 | 1500 | 21 |  |  |  |  |  | Bmax [8]: 28%
CC1(C)Oc2cc(C3(CCCCCCN=[N+]=[N-])CCCC3)cc(O)c2[C@@H]2C[C@H](CO)CC[C@H]21 | 400 |  | 800 | 800 |  |  |  |  | 65 | 87 | 
CC(C)(CCCCCCC#N)c1cc(O)c2c(c1)OC(C)(C)[C@@H]1CC[C@@H](CO)C[C@@H]21 | 400 | 70 | 800 | 400 |  | 88 | 380 | 103 | 60 | 76 | Activity [10]: Dose-Dependent Effect; Activity [11]: Active; Activity [12]: Active; Activity [13]: Toxic; Activity [14]: Toxic; Activity [15]: Toxic; Activity [16]: inactive; ED50 [17]: 0.12 mg/kg
CC1(C)Oc2cc(C3(CCCCCCCC#N)CCCC3)cc(O)c2[C@@H]2C[C@H](CN=C=S)CC[C@H]21 | 400 |  | 1900 | 600 |  |  |  |  |  |  | Activity [5]: inactive; Activity [8]: inactive
CCCCCCC(C)(C)c1cc(O)c2c(c1)OC(C)(C)[C@@H]1CC[C@@H](CO)C[C@@H]21 | 3000 |  |  | 2100 |  |  |  |  |  |  | Activity [5]: inactive; Activity [8]: inactive
CC1(C)Oc2cc(C3(CCCCCCCN=C=S)CCCC3)cc(O)c2[C@@H]2C[C@H](CO)CC[C@H]21 | 400 | 74 | 1100 | 1000 | 19 | 430 | 390 | 105 |  | 51 | 
CC1(C)Oc2cc(C3(CCCCCCCC#N)CCCC3)cc(O)c2[C@@H]2C[C@H](CO)CC[C@H]21 | 500 |  | 900 | 400 |  |  |  |  | 40 | 60 | 
CC1(C)Oc2cc(C3(CCCCCCC#N)CCCC3)cc(O)c2[C@@H]2C[C@H](CO)CC[C@H]21 | 800 | 61 | 1000 | 1400 |  | 310 | 960 | 112 | 45 | 68 | 
CC1(C)Oc2cc(C3(CCCCCCCN=[N+]=[N-])CCCC3)cc(O)c2[C@@H]2C[C@H](CO)CC[C@H]21 | 500 |  | 1600 | 1500 | 37 |  |  |  |  | 48 | 
